Screening data from PubChem BioAssay.
TRPC6 activator = activates the mouse TRPC6 cation channel; actives 0.13% (n = 310,000); HEK293-TRPC6 membrane potential dye fluorescence; stronger effect = higher value; B-score at 10 µM; Q61143; AID 2550;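 active = B-score of the integrated fluorescence ratio above library mean plus 3 SD, and starting fluorescence ratio within library mean plus 5 SD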;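 note: higher score means more depolarization so channel activation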
Target sequence (Q61143 whole entry, looked up): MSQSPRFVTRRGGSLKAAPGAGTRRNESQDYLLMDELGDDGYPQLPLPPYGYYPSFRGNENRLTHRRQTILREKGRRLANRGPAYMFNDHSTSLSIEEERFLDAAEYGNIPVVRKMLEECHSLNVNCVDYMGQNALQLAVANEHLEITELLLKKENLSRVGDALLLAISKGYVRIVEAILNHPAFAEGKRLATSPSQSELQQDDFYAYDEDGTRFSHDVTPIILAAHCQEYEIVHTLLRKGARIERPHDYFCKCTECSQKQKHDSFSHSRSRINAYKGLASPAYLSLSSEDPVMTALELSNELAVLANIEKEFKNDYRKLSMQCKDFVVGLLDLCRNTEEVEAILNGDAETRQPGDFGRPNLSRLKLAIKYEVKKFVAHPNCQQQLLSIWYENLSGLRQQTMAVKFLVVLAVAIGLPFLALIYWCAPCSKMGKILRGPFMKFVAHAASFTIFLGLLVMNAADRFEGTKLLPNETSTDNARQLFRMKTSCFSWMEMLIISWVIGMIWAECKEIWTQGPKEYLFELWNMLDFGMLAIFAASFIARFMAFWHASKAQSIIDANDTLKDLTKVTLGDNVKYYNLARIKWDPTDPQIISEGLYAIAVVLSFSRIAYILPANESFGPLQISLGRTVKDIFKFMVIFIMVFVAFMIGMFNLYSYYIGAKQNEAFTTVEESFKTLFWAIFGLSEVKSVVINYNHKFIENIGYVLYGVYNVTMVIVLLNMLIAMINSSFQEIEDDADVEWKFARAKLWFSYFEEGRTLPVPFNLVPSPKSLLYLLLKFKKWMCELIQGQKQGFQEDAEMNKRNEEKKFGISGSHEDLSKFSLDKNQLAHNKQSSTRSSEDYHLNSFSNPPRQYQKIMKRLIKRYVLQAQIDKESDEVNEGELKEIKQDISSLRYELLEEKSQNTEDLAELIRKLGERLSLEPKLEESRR
TRPC4 act = TRPC4 (mouse) channel activation. HEK293 TRPC4beta/mu-opioid, Fluo4 calcium fluorescence; stronger effect = higher value. B-score at 10 µM. actives 0.49% (n = 310,000);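 active = B-score above 5 SD of library B-scores, and initial fluorescence ratio not above library mean plus 5 SD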;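 note: positive B-score marks a calcium rise read as TRPC4 activation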
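Incubation: 45 min room-temperature Fluo4 loading, 110 s read / System: HEK293 cells stably co-expressing mouse TRPC4beta and mu-opioid receptor / Signal: Fluo4 fluorescence, kinetic / Control set: buffer (low) and maximal DAMGO (high) / Measure: integrated baseline-normalised fluorescence ratio, converted to per-well B score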
TRPC4 potent = allosteric potentiators of mouse TRPC4 channel. HEK293 TRPC4beta/mu-opioid, DAMGO EC20, Fluo-4 Ca2+ flux; stronger effect = higher value. B-score at 10 µM. actives 0.42% (n = 310,000);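 active = B-score of calcium response area above 5 SD of library B-scores, with initial fluorescence ratio within 5 SD of library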
Pemphigus Ab inh = inhibitors of pemphigus antibody binding to human desmoglein-3 | binding (percent of control), % at 10 µM | actives 0.48% (n = 310,000) | DSG3-coupled beads, scFv-anti-DSG3-GFP binding, flow cytometry; stronger effect = lower value | P32926;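 active = binding more than 3 SD below its plate's average and above zero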;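 note: hits lower antibody fragment binding to DSG3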
TRPC6 inhibitor = mouse TRPC6 channel inhibition; Q61143; B-score at 10 µM; HEK293-TRPC6, membrane potential dye, ACh-evoked depolarization; stronger effect = lower value; actives 1.1% (n = 310,000);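 active = B-score under library mean minus 3 SD, initial fluorescence not abnormally high, positive integrated signal ratio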;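 note: B-score derived from integrated fluorescence ratio over the kinetic read; more negative B-score means stronger inhibition of depolarization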
TRPC4 inh = inhibitors of mouse TRPC4 channel; actives 0.39% (n = 300,000); AID 2247; HEK293 TRPC4beta/mu-opioid, DAMGO-evoked Fluo4 calcium flux; stronger effect = lower value; B-score at 10 µM; Q9QUQ5;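 active = B-score over 3 SD under the library average, no early fluorescence shift, positive overall ratio signal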
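Signal: kinetic Fluo4 fluorescence imaging of calcium influx. Material: stable TRPC4beta/mu-opioid receptor HEK293 cells. Probe or stimulus: DAMGO in two steps, submaximal then maximal.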
TRPC4 sel inh 2 = second selectivity test of TRPC6 inhibitors: effect on mouse TRPC4 | shares compounds with TRPC6 inhibitor | AID 2776 | HEK293 TRPC4/MOR, membrane potential dye fluorescence; channel activated by saturating DAMGO dose | actives 42% (n = 920) | inhibition, % at 10 µM;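 active = compounds whose fluorescence signal differed from control wells by over 3 SD, either direction, in both duplicate plates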
TRPC4 spec = selectivity of TRPC6 inhibitors: effect on mouse TRPC4; shares compounds with TRPC6 inhibitor; HEK293 TRPC4/mu-opioid, membrane potential fluorescence; actives 61% (n = 920); activity change, negative = inhibition, % at 10 µM;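 active = rise or fall in signal beyond 3 SD of buffer-only wells in both replicate plates, either sign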;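 note: integrated kinetic ratio of fluorescence range over baseline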
HEK293 MPD ctr 2-1 = second check of TRPC6 inhibitor effects in parental HEK293 cells. signal change vs control, % at 10 µM. parental HEK293 membrane potential dye fluorescence; maximal acetylcholine challenge after compound addition. shares compounds with TRPC6 inhibitor. actives 31% (n = 920);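 active = membrane potential signal moving either way by over 3 SD of the maximum-effect control, in both duplicate plates, meaning non-specific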
HEK293 MPD ctr-1 = counter-screen for TRPC6 inhibitors: effect in parental HEK293 cells; parental HEK293 membrane potential dye fluorescence; shares compounds with TRPC6 inhibitor; actives 60% (n = 920); membrane potential signal change, % at 10 µM;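 active = membrane potential signal shifting up or down by more than 3 SD of buffer-only wells, on both duplicate plates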
HEK293 MPD ctr-2 = checks TRPC6 modulator effects in parental HEK293 cells | shares compounds with TRPC6 inhibitor | membrane potential dye fluorescence | membrane potential signal change, % at 10 µM | actives 51% (n = 2,400) | AID 488924;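 active = membrane potential signal moves up or down beyond 5 SD from buffer-only wells, on both duplicate plates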
HEK293 MPD ctr 2-2 = second counter-screen for TRPC6 modulators: effect in parental HEK293 cells; shares compounds with TRPC6 inhibitor; inhibition, % at 10 µM; actives 14% (n = 2,400); membrane potential dye fluorescence; after compound, maximal acetylcholine stimulation;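 active = membrane potential signal drops by more than 5 SD from the mean control signal, in both duplicate plates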
TRPC4 ctr mod = tests whether TRPC6 modulators also affect mouse TRPC4. shares compounds with TRPC6 inhibitor. HEK293 TRPC4/mu-opioid, membrane potential fluorescence. percent change from control (negative = decrease, positive = increase), % at 10 µM. actives 69% (n = 2,400). AID 488927;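 active = membrane potential signal moved up or down beyond 5 SD of buffer control wells, in both duplicate plates, actives on both sides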
TRPC4/MOR inh 2 = second selectivity test of TRPC6 modulators against mouse TRPC4 | shares compounds with TRPC6 inhibitor | HEK293 TRPC4/mu-opioid, membrane potential dye fluorescence; stimulated with maximal-effect DAMGO | inhibition, % at 10 µM | actives 55% (n = 2,400) | AID 488928;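 active = drop in membrane potential signal beyond 5 SD of the control wells in both duplicate plates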;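 note: TRPC4 counter screen for TRPC6 hits run under conditions tuned for TRPC6 not TRPC4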
TRPC6 inh conf = confirmation of mouse TRPC6 inhibitors. inhibition, % at 10 µM. HEK293-TRPC6, membrane potential dye, ACh-evoked depolarization. AID 488960. actives 43% (n = 3,300). shares compounds with TRPC6 inhibitor;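 active = fluorescence ratio falls more than 5 SD below the full-stimulation control mean, in both duplicate runs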;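 note: integrated fluorescence ratio of peak minus minimum over baseline after agonist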
TRPC6 act conf = confirmation of mouse TRPC6 activators; shares compounds with TRPC6 inhibitor; HEK293-TRPC6 membrane potential dye fluorescence, FDSS; activation, % at 10 µM; actives 11% (n = 2,800);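 active = ratio signal rise beyond 5 SD above unstimulated control wells' mean, seen in both duplicate runs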
Of the large screens only hits and unclear results are named; the others gave an inactive call (follow-up assays come after a bar, where shown). The list is not random: actives were taken first. Their share in the collection is about 2.5%.

COc1ccc(OC)c(Cc2nnc(CCC(=O)NC3CCCCC3)o2)c1	none
CC(=O)Nc1cccc(C(=O)OC(C(=O)c2ccc(C)c(C)c2)c2ccccc2)c1 (configuration not stated)	none
Cn1nc(SCc2ccccc2)c(=O)[nH]c1=O	none (no result: TRPC6 activator, TRPC4 act, TRPC4 potent, TRPC6 inhibitor, TRPC4 inh)
Cc1ccc(NC(=O)COC(=O)C2=NNC(=O)CC2)c(Br)c1	none (no result: TRPC6 activator, TRPC4 act, TRPC4 potent, TRPC6 inhibitor, TRPC4 inh)
COc1cc([N+](=O)[O-])ccc1-c1ccc(/C=N\n2cnnc2)o1	TRPC6 inhibitor -9.3 | HEK293 MPD ctr-2 inactive | HEK293 MPD ctr 2-2 inactive | TRPC4 ctr mod -61% | TRPC4/MOR inh 2 39% | TRPC6 inh conf inactive | TRPC6 act conf inactive
O=S(=O)(c1cc(Br)ccc1Br)N1CCCCCC1	none
CCN(CC(=O)Nc1ccc(C(C)=O)cc1)CC(=O)Nc1cccc(OC)c1	none
Cc1cccc[n+]1CC(=O)N1c2ccccc2Sc2ccccc21	TRPC6 inhibitor -11 | TRPC4 sel inh 2 inactive | TRPC4 spec inactive | HEK293 MPD ctr 2-1 -12% | HEK293 MPD ctr-1 inactive | TRPC6 inh conf 93% | TRPC6 act conf inactive
CC(C)(C)C1N=C(c2ccc3ccccc3c2)OC1=O (configuration not stated)	none (no result: TRPC6 activator, TRPC4 act, TRPC4 potent, TRPC6 inhibitor, TRPC4 inh)
CCOC(=O)N1CCN(S(=O)(=O)c2ccc(OCC)c3ccccc23)CC1	TRPC6 inhibitor -7.8 | TRPC4 sel inh 2 inactive | TRPC4 spec inactive | HEK293 MPD ctr 2-1 inactive | HEK293 MPD ctr-1 inactive | TRPC6 inh conf inactive | TRPC6 act conf inactive
COc1ccc(C(=O)OCC2CC(c3ccccc3)=NO2)cc1OC (configuration not stated)	TRPC6 inhibitor -5.1 | HEK293 MPD ctr-2 inactive | HEK293 MPD ctr 2-2 inactive | TRPC4 ctr mod inactive | TRPC4/MOR inh 2 inactive | TRPC6 inh conf inactive | TRPC6 act conf inactive
CCCCn1c(N)c(N(CCC(C)C)C(=O)CCCc2nc3ccccc3s2)c(=O)[nH]c1=O	none
CCN(CC)CCCN(C(=O)c1cccc(C)c1)c1nc(-c2ccc(OC)cc2)cs1	TRPC6 inhibitor -6.1 | HEK293 MPD ctr-2 inactive | HEK293 MPD ctr 2-2 inactive | TRPC4 ctr mod -14% | TRPC4/MOR inh 2 86% | TRPC6 inh conf 83% | TRPC6 act conf inactive
O=C(c1ccco1)N1CCN(S(=O)(=O)c2ccc(Oc3ccccc3)cc2)CC1	TRPC6 inhibitor -12.7 | TRPC4 sel inh 2 inactive | TRPC4 spec 2.1% | HEK293 MPD ctr 2-1 232.5% | HEK293 MPD ctr-1 1.1% | TRPC6 inh conf inactive | TRPC6 act conf inactive
Cc1ccc(C(=O)Nc2ccccc2C(=O)N2CCCC(C)C2)cc1 (configuration not stated)	none
CC(C)CNCC(=O)N1c2ccccc2Sc2ccccc21	TRPC6 inhibitor -5.7 | HEK293 MPD ctr-2 124% | HEK293 MPD ctr 2-2 inactive | TRPC4 ctr mod 16% | TRPC4/MOR inh 2 56% | TRPC6 inh conf inactive
OCCNCc1ccc(OCc2ccc(Cl)cc2Cl)cc1	TRPC6 inhibitor -6.68 | TRPC4 sel inh 2 68.0% | TRPC4 spec 8.3% | HEK293 MPD ctr 2-1 283.0% | HEK293 MPD ctr-1 10.9% | TRPC6 inh conf inactive
COc1ccc(NC(=O)Nc2nc(C)cc(C)n2)c(OC)c1	TRPC6 inhibitor -5.4 | HEK293 MPD ctr-2 -75% | HEK293 MPD ctr 2-2 inactive | TRPC4 ctr mod -15% | TRPC4/MOR inh 2 inactive | TRPC6 inh conf inactive | TRPC6 act conf inactive
O=C(Nc1nccs1)c1cccc(N2C(=O)C3C4C=CC(C4)C3C2=O)c1 (configuration not stated)	none
COc1ccc(C(=O)/C=C/c2cc(OC)c(O)c(OC)c2)c(F)c1	TRPC6 activator 18 | HEK293 MPD ctr-2 288% | HEK293 MPD ctr 2-2 inactive | TRPC4 ctr mod 54% | TRPC4/MOR inh 2 inactive | TRPC6 inh conf inactive | TRPC6 act conf 108%
CCOc1ccccc1OCCCCCc1c(C)n[nH]c1C	none
CCOC(=O)N1CCN(C(=O)COc2ccc3ccccc3c2Br)CC1	TRPC6 inhibitor -6.6 | HEK293 MPD ctr-2 inactive | HEK293 MPD ctr 2-2 inactive | TRPC4 ctr mod 12% | TRPC4/MOR inh 2 inactive | TRPC6 inh conf inactive
C=CCn1nnnc1SCC(=O)Nc1cccc(C(F)(F)F)c1	none
CCN1C(=NCCc2ccccn2)N[C@@H](c2cccc(F)c2)C(C(=O)OC)=C1C	none
O=C(c1ncc[nH]1)c1cccs1	none (no result: Pemphigus Ab inh)
COC1=C(Nc2ccc(C)cc2)C(=O)c2ccccc2C1=O	none
Cc1ccc(C)c(N(CC(=O)NC(C)C)C(=O)CCC(=O)Nc2ccccn2)c1	none
COCCOC(=O)c1nccnc1C(=O)Nc1ccc(S(=O)(=O)N2CCOCC2)cc1	TRPC6 inhibitor -6.2 | HEK293 MPD ctr-2 inactive | HEK293 MPD ctr 2-2 inactive | TRPC4 ctr mod inactive | TRPC4/MOR inh 2 inactive | TRPC6 inh conf inactive | TRPC6 act conf inactive
O=C(O)CC1(CC(=O)Nc2ccccc2N2CCOCC2)CCCC1	none
